MC4R barr agon: MC4R agonists recruiting beta-arrestin, primary screen, cell-based, luminescence, agonist arm of biased-ligand search | hit rate 0.98% among 360,000 | U2OS MC4R beta-arrestin complementation; percent of melanotan II response, DMSO zero | activation, % at 8.9 µM;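 active = activation above a per-plate cutoff, the mean activation of sample wells on that plate plus 3 SD, cut at about 8% in these data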
TLR9-MyD88 inh: inhibitors of TLR9-MyD88 association in cells, primary screen, cell-based, CHO, BLA complementation, fluorescence; Toll-like receptor 9 (Homo sapiens) + Myeloid differentiation primary response protein …; CCF4 FRET ratio; inhibition, % at 4.98 µM; hit rate 0.21% among 340,000;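 active = inhibition above the mean over all tested compounds plus 3 SD, cut at about 21% in these data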;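 note: 0% = DMSO only wells and 100% = clavulanate BLA inhibitor control wells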
TLR4-MyD88 BLA: inhibitors of TLR4-MyD88 association in cells, primary screen, cell-based, HeLa CL3-4, BLA complementation, FRET ratio | HeLa CL3-4 TLR4/MyD88 BLA complementation | hit rate 0.18% among 200,000 | inhibition, % at 8.4 µM; in the data active = inhibition above about 25%;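 note: 0% = vehicle and 100% = reference inhibitor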
NOD2-RIPK2 inh: NOD2-RIPK2 binding disruptors in cells, primary screen, fluorescence, CHO cells, BLA complementation; Receptor-interacting serine/threonine-protein kinase 2 (Homo sapiens), O43353; CCF4 ratio; inhibition, % at 4.98 µM; hit rate 0.38% among 360,000; AID 624267, 2012; in the data active = inhibition above about 21%;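 note: 0% = vehicle only and 100% = reference blocker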
MC4R antag cAMP: MC4R antagonists of cAMP signaling, primary screen, cell-based, TR-FRET, antagonist arm of biased-ligand search | Melanocortin receptor 4 (Homo sapiens), P32245 | MC4R-expressing cells, MTII-stimulated cAMP, LANCE TR-FRET | inhibition, % at 6.5 µM | hit rate 0.48% among 360,000 | AID 540295, 2011;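 active = inhibition above its plate's cutoff, the mean of tested wells on that plate plus 3 SD, cut at about 29% in these data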;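 note: 0% = Melanotan II alone and 100% = Melanotan II plus saturating MCL0020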
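Assay system: U2OS cells stably expressing human melanocortin 4 receptor (MC4R) / Dosing: 6.5 µM / Timing: compound 30 min, challenge 1 h, detection 1 h / Measured by: Eu-cAMP/anti-cAMP TR-FRET, emission 671 nm / Replicates: singlicate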
MC4R barr ag: MC4R beta-arrestin agonists, retest, confirmation, cell-based, luminescence, U2OS; shares compounds with MC4R barr agon; U2OS MC4R beta-arrestin recruitment; scaled DMSO 0%, Melanotan II 100%; activation, % at 8.9 µM; hit rate 31% among 2,400;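 active = mean activation across replicates above the hit cutoff set in the earlier primary screen, cut at about 8% in these data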
MOR DOR agonist: agonists of MOR-DOR heterodimerization, counter-screen for MC4R biased agonist project, cell-based, luminescence. activation, % at 9.2 µM. U2OS PathHunter beta-arrestin, beta-gal luminescence; percent of deltorphin B response, DMSO zero. shares compounds with MC4R barr agon. hit rate 5.8% among 2,400. AID 602194, 2012;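 active = mean activation across replicates exceeds the hit threshold derived in the earlier primary screen, cut at about 18% in these data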;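 note: 100% = deltorphin B at 0.9 µM final and 0% = DMSO alone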
Numbers without * were called inactive; · = not tested or not shown. Sampled rows, rich in hits. Any-hit rate of the full collection: about 1.8%.

SMILES	MC4R barr agon	TLR9-MyD88 inh	TLR4-MyD88 BLA	NOD2-RIPK2 inh	MC4R antag cAMP	MC4R barr ag	MOR DOR agonist
Cc1cc(N2CCCC(C(=O)Nc3cccc(Cl)c3)C2)n2ncnc2n1 (centres undefined)	-2	-4	14	4	3	·	·
COCCNC(=O)c1ccc(-n2c(SCc3cc(F)ccc3F)nc3ccccc3c2=O)cc1	12*	-2	-12	2	7	8.3*	4
COc1cc(CN2C(=O)C(CCc3ccccc3)ON=C2c2cnccn2)cc(OC)c1 (centres undefined)	0	·	·	-9	16	·	·
O=C(COc1ccccc1[N+](=O)[O-])Nc1ccc2c(c1)CCC2	13*	9	·	0	2	2	3
Cc1nn(-c2ccccc2)c(Cl)c1/C=N/Nc1nc2ccccc2[nH]1	12*	6	-12	-6	-1	3	10
COc1cccc2sc(N(CCCN(C)C)C(=O)c3sc4ccccc4c3Cl)nc12	17*	-7	0	7	-11	20*	24*
Cc1ccccc1OCc1nc(-c2ccc(NC(=O)c3cccs3)cc2)no1	16*	7	-5	-11	14	6	5
Brc1ccc(-c2nnc(Cc3ccccc3)o2)cc1	4	·	·	7	6	·	·
O=C(CCc1nc2ccccc2c(=O)[nH]1)OCc1ccc(-c2ccccc2)cc1	18*	-12	-15	6	-6	3	6
CC(C)CCCCCCCCCCCCC(=O)NCC(=O)NC1C(C)OC(Nc2ncnc3nc[nH]c23)C(O)C1O (centres undefined)	16*	4	·	-17	7	11*	28*
CSc1ncnc2c1ncn2CCCN1CCN(Cc2c(C)cc(C)cc2C)CC1	2	0	·	4	4	·	·
Cc1ccc(OCC(=O)NC(=S)Nc2cccc(NC(=O)c3ccccc3)c2)cc1	15*	-1	-4	-2	-7	17*	7
CCOCCCN(Cc1ccco1)C(=O)c1cc2c(=O)[nH]c3ccc(C)cc3c2s1	11*	2	-4	8	3	18*	8
CCOC(=O)c1csc(COc2ccc(OC)cc2)n1	0	-9	·	1	4	·	·
O=C1Nc2ccccc2O/C1=C\c1ccccc1	13*	-10	·	12	11	1	5
O=C(CN1C(=O)CNC1=O)Nc1ccc(Cl)cc1	-2	-4	·	-2	12	·	·
COc1ccc(-c2ccc(C#N)c(SCC(=O)NCCc3ccccc3)n2)cc1OC	12*	-3	4	-8	19	4	6
CCCCn1c(SCC(=O)NCc2ccco2)nc2c(sc3ccccc32)c1=O	4	-10	-2	-1	-2	·	·
COc1ccc(C(O)c2nc(-c3cccc(NC(C)=O)c3)cs2)cc1 (centres undefined)	-1	·	·	-13	2	·	·
Cc1cccc(NC(=O)c2cccc3c2C(=O)c2ccccc2-3)c1	33*	3	13	-3	5	8.3*	9
COc1cccc(/C=N/n2c(N)c(S(=O)(=O)c3cccs3)c3nc4ccccc4nc32)c1	-1	-5	-7	-2	-6	·	·
CSc1cccc(NC(=O)CN(c2ccc(C)cc2C)S(C)(=O)=O)c1	10*	-2	7	10	11	-1	4
Cc1c(-c2ccccc2Br)nc2ccccc2c1C(=O)O	0	13	·	5	7	·	·
O=C(COc1cc(Cl)c(Cl)cc1Cl)Nc1cccc(O)c1	20*	-4	·	6	23	7	9
O=C(Cc1ccc([N+](=O)[O-])cc1)Oc1ccccc1	0	-2	·	-7	0	·	·
SMILES	MC4R barr agon	TLR9-MyD88 inh	TLR4-MyD88 BLA	NOD2-RIPK2 inh	MC4R antag cAMP	MC4R barr ag	MOR DOR agonist
O=C(CNC(=O)c1ccc(Cl)cc1)c1ccc(Br)cc1	5	4	·	-14	2	·	·
Cc1ccccc1-c1nnn(CC(=O)Nc2ccc3c(c2)OCCO3)n1	-2	-3	12	1	3	·	·
O=S(=O)(c1ccc2nc(-c3ccccc3)[nH]c2c1)N1CCN(c2cccc(Cl)c2)CC1	15*	-5	-4	9	5	5	8
COC(=O)c1ccccc1NC(=O)Nc1cc(C(C)(C)C)on1	-3	3	·	8	5	·	·
Cc1ccc(NCC(=O)N/N=C/c2cccc(Oc3ccccc3)c2)cc1	24*	-10	9	-6	-1	4	3
CCOC(=O)C1(C)CCCCCN1C(=O)c1ccccc1F (centres undefined)	-2	·	·	-4	6	·	·
CC(C)(C)N(Cc1ccccc1)C(=O)COC(=O)/C=C/c1ccc2c(c1)OCO2	0	-3	·	2	19	·	·
Cc1c(CNC(=O)C2CCC(=O)N(CCc3ccccc3)C2)cnn1C (centres undefined)	0	2	·	-1	1	·	·
O=c1c2ccccc2sn1-c1ccccc1F	0	-2	·	-7	0	·	·
Clc1ccc(-c2nnc(-c3cccc4ccccc34)o2)cc1	11*	0	·	-4	0	3	2
O=C(Nc1nc(-c2ccc(F)c(F)c2)cs1)Nc1ccc(F)cc1F	10*	7	·	-2	-1	7	4
NC(=O)CC(NC(=O)c1ccc(Br)cc1)c1ccc(NCCc2ccc(F)cc2)c([N+](=O)[O-])c1 (centres undefined)	13*	1	·	9	3	-1	3
COc1ccc(/C=C2/SC(=S)N(CCCC(=O)Nc3ccc(O)cc3)C2=O)cc1	12*	7	·	-5	5	7	4
